Source: ChEMBL document CHEMBL4257459, “Synergistic antifungal effect of cyclized chalcone derivatives and fluconazole against Candida albicans” (2017)
Active and inactive are the calls of the source.

What was measured:
Candida albicans [1] = assay: Antifungal activity against fluconazole susceptible Candida albicans 0079gr by CLSI protocol based broth microdilution method; format: functional
Summary of the method: (§1)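 Clinical isolates and control strain subcultured at least twice on TSA, 37 °C, 48 h. MICs by CLSI M27-A3 broth microdilution; compounds dissolved in DMSO to 2000 μg mL–1 stock. Fluconazole positive control, culture, media and DMSO vehicle controls in each run. Duplicate experiments; MIC in μg mL–1.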

Candida albicans [2] = assay: Inhibition of ergosterol biosynthesis in fluconazole resistant Candida albicans A171 at 8 ug/ml relative to control; format: functional
Summary of the method: (§2)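 Total sterols quantified by alcoholic KOH extraction in cells grown in 50 ml TSB with compounds at MIC and ½ MIC; untreated and 8 μg mL–1 fluconazole controls. Spectral scan; ergosterol content from A281.5 and A230 absorbances, dilution factor and pellet weight, correcting for 24(28) DHE.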

Candida albicans [3] = assay: Antifungal activity against fluconazole susceptible Candida albicans 003gr by CLSI protocol based broth microdilution method; format: functional; summary of the method: as §1
Candida albicans [4] = assay: Antifungal activity against fluconazole resistant Candida albicans 167-1 by CLSI protocol based broth microdilution method; format: functional
Summary of the method: (§3)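 Broth microdilution per CLSI M27-A3 against clinical C. albicans isolates. Strains sub-cultured at least twice on Tryptone Soya Agar, 37 °C, 48 h. Compounds dissolved in DMSO at 2000 μg mL–1 stock. Fluconazole positive control, plus culture, media and vehicle controls. Run in duplicate; MIC in μg mL–1.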

Candida albicans [5] = assay: Antifungal activity against Candida albicans ATCC 90028 by CLSI protocol based broth microdilution method; format: functional; summary of the method: as §1
Candida albicans [6] = assay: Antifungal activity against fluconazole susceptible Candida albicans 0072gr by CLSI protocol based broth microdilution method; format: functional; summary of the method: as §1
Candida albicans [7] = assay: Down regulation of ERG11 gene expression in fluconazole susceptible Candida albicans ATCC 90028 at 8 ug/ml after 2 hrs by qRT PCR analysis; format: functional, organism-based
Summary of the method: (§4)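 Cells exposed 2 h to test agents at MIC. Total RNA isolated, cDNA synthesized, qPCR for ERG11 with ACT1 as endogenous control. Triplicate independent experiments, reported as mean ± standard deviation.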

Candida albicans [8] = assay: Antifungal activity against fluconazole susceptible Candida albicans 004B1 by CLSI protocol based broth microdilution method; format: functional; summary of the method: as §1
Candida albicans [9] = assay: Antifungal activity against fluconazole resistant Candida albicans 167-2 by CLSI protocol based broth microdilution method; format: functional; summary of the method: as §3
Candida albicans [10] = assay: Antifungal activity against fluconazole susceptible Candida albicans 004gr by CLSI protocol based broth microdilution method; format: functional; summary of the method: as §1
Candida albicans [11] = assay: Antifungal activity against fluconazole susceptible Candida albicans 002B1 by CLSI protocol based broth microdilution method; format: functional; summary of the method: as §1
Candida albicans [12] = assay: Inhibition of ergosterol biosynthesis in fluconazole susceptible Candida albicans ATCC 90028 at 8 ug/ml relative to control; format: functional; summary of the method: as §2
Candida albicans [13] = assay: Antifungal activity against fluconazole resistant Candida albicans A171 by CLSI protocol based broth microdilution method; format: functional; summary of the method: as §3
Candida albicans [14] = assay: Up regulation of ERG11 gene expression in fluconazole resistant Candida albicans A171 at 8 ug/ml after 2 hrs by qRT PCR analysis; format: functional, organism-based; summary of the method: as §4
Candida albicans [15] = assay: Antifungal activity against fluconazole susceptible Candida albicans 002B1 in presence of fluconazole by CLSI protocol based broth microdilution method; format: functional
Candida albicans [16] = assay: Inhibition of ABC efflux pumps in fluconazole resistant Candida albicans A171 assessed as reduction in energy-dependent rhodamine 6G efflux in presence of 0.1 M glucose after 25 mins by fluorescence assay relative to control
Summary of the method: (§5)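 Cells grown in TSB at 37 °C for 8 h, washed, resuspended in glucose-free PBS at 1 × 10^8 cells. De-energized 45 min with 5 mM deoxyglucose plus 5 mM dinitrophenol. […] Washed, sampled 5–25 min, then 0.1 M glucose added. Absorbance 527 nm, R6G from standard curve.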

Candida albicans [17] = assay: Inhibition of ABC efflux pumps in fluconazole resistant Candida albicans 167-2 assessed as reduction in energy-dependent rhodamine 6G efflux in presence of 0.1 M glucose after 25 mins […] relative to control
Candida albicans [18] = assay: Inhibition of ABC efflux pumps in fluconazole susceptible Candida albicans 002B1 assessed as reduction in energy-dependent rhodamine 6G efflux in presence of 0.1 M glucose after 25 mins […] relative to control
Candida albicans [19] = assay: Inhibition of ABC efflux pumps in fluconazole resistant Candida albicans 167-1 assessed as reduction in energy-dependent rhodamine 6G efflux in presence of 0.1 M glucose after 25 mins […] relative to control
Candida albicans [20] = assay: Inhibition of ABC efflux pumps in fluconazole susceptible Candida albicans 004B1 assessed as reduction in energy-dependent rhodamine 6G efflux in presence of 0.1 M glucose after 25 mins by fluorescence assay relative to control; summary of the method: as §5
Candida albicans [21] = assay: Antifungal activity against fluconazole resistant Candida albicans A171 in presence of fluconazole by CLSI protocol based broth microdilution method; format: functional
Summary of the method: (§6)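 Checkerboard-style combination with fluconazole at a 1 : 1 ratio, over concentrations 2–4 fold below each agent's MIC alone, by CLSI broth microdilution. Fractional inhibitory concentration index calculated and interpreted as synergy (<0.5), additive (0.5–1), indifferent or antagonistic.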

Candida albicans [22] = assay: Antifungal activity against fluconazole susceptible Candida albicans 004B1 in presence of fluconazole by CLSI protocol based broth microdilution method; format: functional
Candida albicans [23] = assay: Inhibition of ABC efflux pumps in fluconazole susceptible Candida albicans 0079gr assessed as reduction in energy-dependent rhodamine 6G efflux in presence of 0.1 M glucose after 25 mins by fluorescence assay relative to control; summary of the method: as §5
Candida albicans [24] = assay: Antifungal activity against fluconazole susceptible Candida albicans 003gr in presence of fluconazole by CLSI protocol based broth microdilution method; format: functional
Candida albicans [25] = assay: Antifungal activity against fluconazole resistant Candida albicans 167-1 in presence of fluconazole by CLSI protocol based broth microdilution method; format: functional; summary of the method: as §6
Candida albicans [26] = assay: Antifungal activity against fluconazole resistant Candida albicans 167-2 in presence of fluconazole by CLSI protocol based broth microdilution method; format: functional; summary of the method: as §6
Candida albicans [27] = assay: Antifungal activity against fluconazole susceptible Candida albicans 004gr in presence of fluconazole by CLSI protocol based broth microdilution method; format: functional
Candida albicans [28] = assay: Inhibition of ergosterol biosynthesis in fluconazole susceptible Candida albicans ATCC 90028 at 0.5 to 1 times MIC relative to control; format: functional
Summary of the method: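 ATCC90028 grown in 50 ml TSB with MIC and ½ MIC of compound; untreated and 8 μg mL–1 fluconazole controls. Sterols extracted by alcoholic KOH method and spectrophotometrically scanned; ergosterol % calculated from A281.5 and A230 (E values 290 and 518) with dilution factor, per pellet weight.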

Candida albicans [29] = assay: Inhibition of ergosterol biosynthesis in fluconazole resistant Candida albicans A171 at 0.5 to 1 times MIC relative to control; format: functional; summary of the method: as §2
Candida albicans [30] = assay: Antifungal activity against fluconazole susceptible Candida albicans 0072gr in presence of fluconazole by CLSI protocol based broth microdilution method; format: functional
Candida albicans [31] = assay: Antifungal activity against fluconazole susceptible Candida albicans 0079gr in presence of fluconazole by CLSI protocol based broth microdilution method; format: functional
Candida albicans [32] = assay: Inhibition of ABC efflux pumps in fluconazole susceptible Candida albicans 004gr assessed as reduction in energy-dependent rhodamine 6G efflux in presence of 0.1 M glucose after 25 mins by fluorescence assay relative to control; summary of the method: as §5
Candida albicans [33] = assay: Down regulation of ERG11 gene expression in fluconazole susceptible Candida albicans ATCC 90028 at MIC after 2 hrs by qRT PCR analysis relative to control; format: functional
Summary of the method: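 Cells exposed to compound at MIC for 2 h; total RNA isolated, cDNA synthesised, ERG11 measured by real-time qPCR with ACT1 as endogenous control. Triplicate independent experiments; mean ± standard deviation.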

Candida albicans [34] = assay: Down regulation of ERG11 gene expression in fluconazole resistant Candida albicans A171 at MIC after 2 hrs by qRT PCR analysis relative to control; format: functional; summary of the method: as §4
Candida albicans [35] = assay: Inhibition of ABC efflux pumps in fluconazole susceptible Candida albicans 0072gr assessed as reduction in energy-dependent rhodamine 6G efflux in presence of 0.1 M glucose after 25 mins […] relative to control
Candida albicans [36] = assay: Antifungal activity against Candida albicans ATCC 90028 in presence of fluconazole by CLSI protocol based broth microdilution method; format: functional
Candida albicans [37] = assay: Inhibition of ABC efflux pumps in fluconazole susceptible Candida albicans 003gr assessed as reduction in energy-dependent rhodamine 6G efflux in presence of 0.1 M glucose after 25 mins […] relative to control

OC(Cn1cncn1)(Cn1cncn1)c1ccc(F)cc1F [FLUCONAZOLE]
125 to 500 µg/mL: MIC (Candida albicans [4]) | MIC (Candida albicans [9]) | MIC (Candida albicans [13])
active: inhibition (Candida albicans [7])
11%: inhibition at 8 µg/mL (Candida albicans [2])
inactive: Activity (Candida albicans [14])
2 to 8 µg/mL: MIC (Candida albicans [1]) | MIC (Candida albicans [3]) | MIC (Candida albicans [5]) | MIC (Candida albicans [6]) | MIC (Candida albicans [8]) | MIC (Candida albicans [10]) | MIC (Candida albicans [11])
100%: inhibition at 8 µg/mL (Candida albicans [12])

O=C(/C=C/c1ccc(/C=C/C(=O)c2ccccc2)cc1)c1ccccc1
1.5 - 13: fold change (FC) (Candida albicans [33])
1.25 - 10: fold change (FC) (Candida albicans [34])
< 20%: inhibition (Candida albicans [16]) | inhibition (Candida albicans [17]) | inhibition (Candida albicans [18]) | inhibition (Candida albicans [19]) | inhibition (Candida albicans [20]) | inhibition (Candida albicans [23]) | inhibition (Candida albicans [32]) | inhibition (Candida albicans [35]) | inhibition (Candida albicans [37])
49 - 94%: inhibition (INH) (Candida albicans [29])
16 to 31 µg/mL: MIC (Candida albicans [4]) | MIC (Candida albicans [9]) | MIC (Candida albicans [13])
0.31 - 1.5: fractional inhibitory concentration index (FICI) (Candida albicans [15]) | fractional inhibitory concentration index (FICI) (Candida albicans [22]) | fractional inhibitory concentration index (FICI) (Candida albicans [24]) | fractional inhibitory concentration index (FICI) (Candida albicans [27]) | fractional inhibitory concentration index (FICI) (Candida albicans [30]) | fractional inhibitory concentration index (FICI) (Candida albicans [31]) | fractional inhibitory concentration index (FICI) (Candida albicans [36])
0.266 - 0.27: fractional inhibitory concentration index (FICI) (Candida albicans [21]) | fractional inhibitory concentration index (FICI) (Candida albicans [25]) | fractional inhibitory concentration index (FICI) (Candida albicans [26])
66 - 99%: inhibition (INH) (Candida albicans [28])
2 to 16 µg/mL: MIC (Candida albicans [1]) | MIC (Candida albicans [3]) | MIC (Candida albicans [5]) | MIC (Candida albicans [6]) | MIC (Candida albicans [8]) | MIC (Candida albicans [10]) | MIC (Candida albicans [11])
